Data reported in ChEMBL document CHEMBL4689842, “EUbOPEN Chemogenomics Library wave 1” (2021).
Several values for one entry are separate records, joined by “and”; a condition that tells them apart may be missing. Equal entries are not always repeated.

System: HEK-293T
Assay: Multiplex assay against HEK293T;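 for Population Tubulin-Different-Phenotype (%): share of the cells with healthy nuclei that show this phenotype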
Type: toxicity, cell-based
Details: human
Method in brief: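 On a CQ1 microscope at 37°C and 5% CO2, live cells were imaged after compound addition. They had been stained at seeding with Hoechst33342, BioTracker Green Microtubule Cytoskeleton Dye, MitoTracker Red and Annexin V Alexa Fluor 680. CellPathfinder machine-learning gating assigned cells to Hoechst high-intensity objects or normal cells, normal cells to healthy, pyknosed or fragmented nuclei, and pyknosed cells to mitotic or apoptotic. Tubulin, mitochondrial-mass and membrane-permeability phenotypes are per cents of healthy-nucleus cells.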

[1] = 12 h, 1 µM, compound concentration 1 uM, replicate 1
[2] = 12 h, 1 µM, compound concentration 1 uM, replicate 2
[3] = 12 h, 10 µM, compound concentration 10 uM, replicate 1
[4] = 12 h, 10 µM, compound concentration 10 uM, replicate 2
[5] = 24 h, 1 µM, compound concentration 1 uM, replicate 1
[6] = 24 h, 1 µM, compound concentration 1 uM, replicate 2
[7] = 24 h, 10 µM, compound concentration 10 uM, replicate 1
[8] = 24 h, 10 µM, compound concentration 10 uM, replicate 2
[9] = 48 h, 10 µM, compound concentration 10 uM, replicate 1
[10] = 48 h, 10 µM, compound concentration 10 uM, replicate 2

## COCC(=O)NC/C=C/c1ccc2ncnc(Nc3ccc(Oc4ccc(C)nc4)c(C)c3)c2c1 [CP-724714]
[1]
  Population Apoptotic (%): 22% and 23%
  Population Fragmented Nuclei (%): 14% and 11%
  Population Healthy Nuclei (%): 39% and 69%
  Population Hoechst High Intensity Objects (%): 16% and 10%
  Population Mitotic Cells (%): 77% and 76%
  Population Normal (%): 83% and 89%
  Population Pyknosed Nuclei (%): 46% and 18%
  Total Cell Count: 617 and 674
[2]
  Population Apoptotic (%): 16% and 8%
  Population Healthy Nuclei (%): 70% and 89%
  Population Hoechst High Intensity Objects (%): 3% and 2%
  Population Mitotic Cells (%): 83% and 91%
  Population Normal (%): 96% and 97%
  Total Cell Count: 843 and 1632
[3]
  Population Apoptotic (%): 66%
  Population Fragmented Nuclei (%): 19%
  Population Healthy Nuclei (%): 18%
  Population Hoechst High Intensity Objects (%): 19%
  Population Membrane Permeable-Phenotype (%): 2%
  Population Mitochondria Different-Phenotype (%): 100%
  Population Mitotic Cells (%): 33%
  Population Normal (%): 80%
  Population Pyknosed Nuclei (%): 62%
  Population Tubulin-Different-Phenotype (%): 100%
  Total Cell Count: 329
[4]
  Population Apoptotic (%): 48%
  Population Fragmented Nuclei (%): 12%
  Population Healthy Nuclei (%): 12%
  Population Hoechst High Intensity Objects (%): 6%
  Population Membrane Permeable-Phenotype (%): 11%
  Population Mitochondria Different-Phenotype (%): 96%
  Population Mitotic Cells (%): 51%
  Population Normal (%): 93%
  Population Pyknosed Nuclei (%): 75%
  Population Tubulin-Different-Phenotype (%): 92%
  Total Cell Count: 230
[5]
  Population Apoptotic (%): 31% and 18%
  Population Fragmented Nuclei (%): 13% and 9%
  Population Healthy Nuclei (%): 54% and 81%
  Population Hoechst High Intensity Objects (%): 12% and 6%
  Population Membrane Permeable-Phenotype (%): 19%
  Population Mitotic Cells (%): 68% and 81%
  Population Normal (%): 87% and 93%
  Total Cell Count: 614 and 832
[6]
  Population Apoptotic (%): 14% and 5%
  Population Healthy Nuclei (%): 65% and 76%
  Population Hoechst High Intensity Objects (%): 4% and 2%
  Population Membrane Permeable-Phenotype (%): 10% and 9%
  Population Mitotic Cells (%): 85% and 94%
  Population Normal (%): 95% and 97%
  Total Cell Count: 1006 and 2815
[7]
  Population Apoptotic (%): 71%
  Population Fragmented Nuclei (%): 23%
  Population Healthy Nuclei (%): 17%
  Population Hoechst High Intensity Objects (%): 19%
  Population Membrane Permeable-Phenotype (%): 0%
  Population Mitochondria Different-Phenotype (%): 97%
  Population Mitotic Cells (%): 28%
  Population Normal (%): 80%
  Population Pyknosed Nuclei (%): 58%
  Total Cell Count: 336
[8]
  Population Apoptotic (%): 70%
  Population Fragmented Nuclei (%): 7%
  Population Healthy Nuclei (%): 28%
  Population Hoechst High Intensity Objects (%): 6%
  Population Membrane Permeable-Phenotype (%): 6%
  Population Mitochondria Different-Phenotype (%): 98%
  Population Mitotic Cells (%): 29%
  Population Normal (%): 93%
  Population Pyknosed Nuclei (%): 63%
  Population Tubulin-Different-Phenotype (%): 95%
  Total Cell Count: 245
[9]
  Population Apoptotic (%): 62%
  Population Fragmented Nuclei (%): 26%
  Population Healthy Nuclei (%): 10%
  Population Hoechst High Intensity Objects (%): 22%
  Population Membrane Permeable-Phenotype (%): 7%
  Population Mitochondria Different-Phenotype (%): 82%
  Population Mitotic Cells (%): 37%
  Population Normal (%): 77%
  Population Pyknosed Nuclei (%): 62%
  Population Tubulin-Different-Phenotype (%): 92%
  Total Cell Count: 347
[10]
  Population Apoptotic (%): 66%
  Population Fragmented Nuclei (%): 8%
  Population Healthy Nuclei (%): 51%
  Population Hoechst High Intensity Objects (%): 5%
  Population Mitochondria Different-Phenotype (%): 90%
  Population Mitotic Cells (%): 33%
  Population Normal (%): 94%
  Population Pyknosed Nuclei (%): 39%
  Population Tubulin-Different-Phenotype (%): 96%
  Total Cell Count: 291
